Results published in PubChem BioAssay.
Calls of active or inactive are those of the source.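 Rule for the calls, unless noted: active = viability loss from added drug above about 55%, and viability with drug at most 40%, in both replicates (limit read from the data, passing the limit was not always enough); inconclusive = both conditions met in only one replicate; inactive = neither replicate meets both conditions.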

Key:
[1] = HUVEC growth inhibition – cell-based, human, primary screen (AID 575;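 active = viability at or below 30% in both replicate assays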;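 note: 100% = median of untreated cell wells with 0.1% DMSO on each plate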); settings: HUVEC proliferation, CellTiter-Glo luminescence, 72 h; at 10 µM; stronger effect = lower value
Summary of the method: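 Material: primary human umbilical vein endothelial cells / Schedule: 72 h exposure, 37 °C, 5% CO2, 30 min RT equilibration / Signal: ATP-based CellTiter-Glo luminescent read / Read-out basis: percent of median DMSO-control luminescence / Control set: 32 DMSO-only cell-control wells (high), 32 MePR drug-control wells (low) per plate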

[2] = growth inhibitors of H69AR lung tumor, primary screen, human, duplicate replicates (AID 580;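 active = viability at or under a set limit in both replicates, limit being median viability minus 3 SD, cut at about 48% in these data, passing the limit was not always enough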;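 note: 100% = mean luminescence of untreated wells and 0% = no signal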); settings: H69AR lung tumor cells viability, ATP luminescence, 72 h; at 10 µM; stronger effect = lower value
[3] = reversal of MRP1-mediated doxorubicin resistance, pilot screen, H69AR cells, doxorubicin co-treatment (AID 601); settings: CellTiter-Glo, 72 h, at 10 µM; for differential viability (reversal): stronger effect = higher value
[4] = 384-well plate pilot, post-Golgi transport modulator project, inhibition of yeast transport mutant growth (AID 636; in the data active = inhibition above about 31%); settings: absorbance 615 nm, about 18 h, stronger effect = higher value
[5] = growth suppression of yeast trafficking mutant, preliminary HTS, modulators of trafficking downstream of Golgi apparatus project, 1536-format plate, OD 615 nm (AID 637; in the data active = inhibition above about 30%); settings: yeast transport mutant growth, absorbance 615 nm, 18 h; stronger effect = higher value
[6] = H69AR cells + 2 uM doxorubicin, measured here: viability with 2 uM doxorubicin, stronger effect = lower value
[7] = H69AR cells, compound alone cytotoxicity

SMILES	viability [1]	viability [2]	differential viability (reversal) ([3]; H69AR cells + 2 uM doxorubicin)	viability [3, 6]	viability [3, 7]	inhibition [4]	inhibition [5]
COc1ccccc1C(=O)Nc1c2c(nn1-c1cccc(C)c1C)CS(=O)(=O)C2	49.2% (inactive)	95.2% (inactive)	22.9% (inactive)	72.3%	95.2%	-4.13% (inactive)	1.94% (inactive)
COc1cc(CN2CCC(C(=O)NC3CCCC3)CC2)ccc1O	109% (inactive)	94.7% (inactive)	9.49% (inactive)	85.2%	94.7%	-4% (inactive)	0.79% (inactive)
CC(=O)Nc1cccc(NC(=O)CSc2nnnn2C(C)C)c1	97.5% (inactive)	99.2% (inactive)	14.7% (inactive)	84.5%	99.2%	-8.03% (inactive)	4.13% (inactive)
N#CC1=C(SCc2ccccc2)NC(=O)C(C#N)C12CCCC2 (stereo not given)	72.7% (inactive)	83.1% (inactive)	-9.75% (inactive)	92.9%	83.1%	-5% (inactive)	1.9% (inactive)
Cc1cc(=O)oc2c(CN3CCN(C)CC3)c(O)c(Cl)cc12	101% (inactive)	90.7% (inactive)	6.16% (inactive)	84.5%	90.7%	-6.05% (inactive)	-0.95% (inactive)
O=C(O)CCc1ccc(-c2ccccc2)n1CC(=O)O	88.9% (inactive)	93% (inactive)	1.87% (inactive)	91.1%	93%	-1.43% (inactive)	12.5% (inactive)
COC(=O)c1cccc(NC(=O)CSc2nnc(COc3ccccc3)n2C)c1	102% (inactive)	101% (inactive)	13.7% (inactive)	87%	101%	-4.27% (inactive)	2.22% (inactive)
O=P1(O)C=C(c2ccccc2)NC(c2ccccc2)=C1	108% (inactive)	91.7% (inactive)	-4.4% (inactive)	96.1%	91.7%	-4.93% (inactive)	0.48% (inactive)
N#CCCn1cnc2ccccc21	108% (inactive)	104% (inactive)	3.56% (inactive)	100%	104%	0.52% (inactive)	-3.97% (inactive)
COCC(=O)Nc1sc2c(c1C(=O)OC)CCC(C)C2 (stereo not given)	88.4% (inactive)	94.8% (inactive)	4.53% (inactive)	90.3%	94.8%	-2.76% (inactive)	5.08% (inactive)
